Measured values: ChEMBL document CHEMBL4699450, “Nonclassical Phenyl Bioisosteres as Effective Replacements in a Series of Novel Open-Source Antimalarials” (J Med Chem, 2020)
In brackets after ≈: the same amount, converted by molar mass. Activity calls are given as the source filed them. No cut-off for these calls is given here.

What was measured:
Plasmodium falciparum = assay: Antiplasmodial activity against Plasmodium falciparum 3D7 by SYBR green-I fluorescence dye based fluorescence assay; format: functional, organism-based
In short: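 P. falciparum 3D7 grown in human red cells (1.25% or 5% suspension) in RPMI 1640 with 0.5% Albumax II, 12 mM bicarbonate, 0.2 mM hypoxanthine, pH 7.3, gentamicin, 37 °C, 1% O2/3% CO2. Ten-point dose-response, 1-in-3 dilutions; SYBR Green I DNA fluorescence (ex 485/em 528 nm); mefloquine control; percent inhibition vs high/no-inhibition controls; four-parameter fit; IC50 from ≥3 independent experiments.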

[1] = Distribution coefficient, logD of compound at pH 7.4 by HPLC analysis; format: physicochemical; settings: octanol/water
In short: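 LogD at pH 7.4 estimated by gradient HPLC, correlating retention (mean of 2 injections) against standards of known partition coefficient.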

[2] = Kinetic solubility in pH 6.5 phosphate buffer after 30 mins by nephelometry; format: physicochemical; settings: read-out: Kinetic_solubility
In short: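 DMSO stock spiked into pH 6.5 phosphate buffer at 7 concentrations, final DMSO 1%; after 30 min precipitation read by nephelometry to give a solubility range.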

[3] = Half life in human liver microsomes at 1 uM in presence of NADPH-regenerating system; format: ADME, Microsome
[4] = Half life in mouse liver microsomes at 1 uM in presence of NADPH-regenerating system; format: ADME, Microsome
[5] = target: Voltage-gated inwardly rectifying potassium channel KCNH2 (Homo sapiens, UniProt Q12809); assay: Inhibition of human ERG
Voltage-gated inwardly rectifying potassium channel KCNH2, sequence (Q12809 whole entry): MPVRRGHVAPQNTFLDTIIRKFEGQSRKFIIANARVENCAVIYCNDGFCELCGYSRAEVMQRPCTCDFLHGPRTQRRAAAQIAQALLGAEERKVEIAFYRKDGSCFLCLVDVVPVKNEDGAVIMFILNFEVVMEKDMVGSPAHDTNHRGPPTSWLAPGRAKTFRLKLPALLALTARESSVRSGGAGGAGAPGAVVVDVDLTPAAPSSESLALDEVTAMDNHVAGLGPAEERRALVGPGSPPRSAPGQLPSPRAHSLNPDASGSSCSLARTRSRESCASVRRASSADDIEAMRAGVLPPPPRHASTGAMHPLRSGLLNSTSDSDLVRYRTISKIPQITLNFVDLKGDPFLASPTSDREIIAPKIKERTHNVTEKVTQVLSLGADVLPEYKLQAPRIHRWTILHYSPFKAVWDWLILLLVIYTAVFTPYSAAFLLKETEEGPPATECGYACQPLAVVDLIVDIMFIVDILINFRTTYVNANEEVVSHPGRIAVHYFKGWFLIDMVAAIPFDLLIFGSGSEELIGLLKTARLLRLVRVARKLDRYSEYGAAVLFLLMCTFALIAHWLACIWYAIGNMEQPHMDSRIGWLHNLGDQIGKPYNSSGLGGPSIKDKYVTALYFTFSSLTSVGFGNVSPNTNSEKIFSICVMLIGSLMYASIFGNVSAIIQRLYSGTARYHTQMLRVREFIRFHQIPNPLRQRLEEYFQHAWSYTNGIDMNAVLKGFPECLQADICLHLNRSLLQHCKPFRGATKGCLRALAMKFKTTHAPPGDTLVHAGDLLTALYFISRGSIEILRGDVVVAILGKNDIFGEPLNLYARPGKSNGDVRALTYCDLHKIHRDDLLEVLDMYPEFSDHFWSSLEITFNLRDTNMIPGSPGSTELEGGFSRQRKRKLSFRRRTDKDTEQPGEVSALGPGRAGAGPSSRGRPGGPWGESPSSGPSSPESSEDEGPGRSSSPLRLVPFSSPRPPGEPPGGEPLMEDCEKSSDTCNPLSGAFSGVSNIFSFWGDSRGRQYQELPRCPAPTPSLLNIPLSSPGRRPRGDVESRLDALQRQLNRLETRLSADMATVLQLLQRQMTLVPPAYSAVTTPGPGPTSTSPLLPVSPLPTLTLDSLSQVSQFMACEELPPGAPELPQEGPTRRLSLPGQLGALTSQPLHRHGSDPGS

Row | Compound | Activity (Plasmodium falciparum) | further results
1 | FC(F)Oc1ccc(-c2nnc3cncc(OC[C@H]4C[C@@H]5C[C@@H]4[C@@H]4O[C@H]54)n23)cc1 | inactive | 
2 | c1ccc(CCOc2cncc3nnc(C4CCNCC4)n23)cc1 | inactive | 
3 | FC(F)Oc1ccc(-c2nnc3cncc(OCC45CC(C(F)F)(C4)C5)n23)cc1 | Active | logD [1]: 3.6; solubility kinetic at 0.5 h [2]: 6.3 µg/mL (≈ 15.4 µM); half-life at 1 µM [3]: 190 min; half-life at 1 µM [4]: 66 min
4 | c1ccc(CCOc2cncc3nnc(C4CCOCC4)n23)cc1 | inactive | 
5 | FC(F)Oc1ccc(-c2nnc3cncc(OCCc4ccccc4)n23)cc1 |  | IC50 [5]: 7.41 µM; logD [1]: 3.7; solubility kinetic at 0.5 h [2]: 6.3 µg/mL (≈ 16.5 µM); half-life at 1 µM [3]: 26 min; half-life at 1 µM [4]: 7 min
6 | FC(F)Oc1ccc(-c2nnc3cncc(OCCC4COC4)n23)cc1 | inactive | 
7 | FC(F)Oc1ccc(-c2nnc3cncc(OCCC45C6C7C8C6C4C8C75)n23)cc1 (stereo unspecified) | Active | IC50 [5]: 4.26 µM; logD [1]: 4.3; solubility kinetic at 0.5 h [2]: < 1.6 µg/mL; half-life at 1 µM [3]: 9 min; half-life at 1 µM [4]: 3 min
8 | CC(C)(C)OC(=O)N1CCC(c2nnc3cncc(OCCc4ccccc4)n23)C1 (stereo unspecified) | inactive | 
9 | FC(F)Oc1ccc(-c2nnc3cncc(Oc4ccccc4)n23)cc1 | inactive | 
10 | FC(F)Oc1ccc(-c2nnc3cncc(OCCN4CCNCC4)n23)cc1 | inactive | 
11 | FC(F)Oc1ccc(-c2nnc3cncc(OC[C@H]4C[C@@H]5C[C@@H]4[C@H]4O[C@@H]54)n23)cc1 | inactive | 
12 | c1ccc(CCOc2cncc3nnc(C4CCNC4)n23)cc1 (stereo unspecified) | inactive | 
13 | FC(F)Oc1ccc(-c2nnc3cncc(OCCN4CC5(COC5)C4)n23)cc1 | inactive | 
14 | FC(F)Oc1ccc(-c2nnc3cncc(OCCN4CCCCC4)n23)cc1 | inactive | 
15 | CC(C)(C)OC(=O)N1CCN(CCOc2cncc3nnc(-c4ccc(OC(F)F)cc4)n23)CC1 | inactive | 
16 | c1ccc(CCOc2cncc3nnc(C4CCOC4)n23)cc1 (stereo unspecified) | inactive | 
17 | CC(C)(C)OC(=O)N1CCC(c2nnc3cncc(OCCc4ccccc4)n23)CC1 | inactive | 
18 | FC(F)Oc1ccc(-c2nnc3cncc(OCCN4CCCC4)n23)cc1 | inactive | 
